Biofilm kill mix: mixtures killing C. albicans biofilm; C. albicans biofilm persisters + clotrimazole, fluorescence viability; primary screen in compound mixtures of four per well; inhibition, % at 7.6 µM; hit rate 0.02% among 120,000; AID 1242;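 active = inhibition above 30.3% in the primary screen of four-compound pools, then above 30% when the compound was retested; inconclusive = passed the primary limit but could not be retested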;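 also: compounds exposed to preformed 24 h biofilms for 48 h; 0% = untreated biofilm control and 100% = clotrimazole plus chlorhexidine kill blank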
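Test system: C. albicans biofilms. Buffer or medium: RPMI/MOPS medium, pH 7.0. Timing: 48 h compound exposure at 37 °C. Technique: Alamar Blue fluorescence. Evaluation: percent inhibition of biofilm viability.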
RGS8-Gao: regulators of human RGS8-Galphao interaction | hit rate 0.34% among 220,000 | response (percent of control binding), % at 10 µM | multiplexed bead flow cytometry, RGS8-Galphao binding; actives lie on both sides | P09471; in the data active = response below about 60% or above about 140%; inactive = in between;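 also: Galphao activated as the GDP aluminium fluoride complex binding bead-coupled RGS8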
RGS16-Gao: regulators of human RGS16-Galphao interaction. O15492+P09471. bead-based flow cytometry RGS16-Galphao binding, fluorescence; actives lie on both sides. binding response (% of control), % at 10 µM. hit rate 0.38% among 220,000. AID 1441;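 also: Galphao activated by GDP with aluminum fluoride before binding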
Target sequence (O15492 whole entry, looked up): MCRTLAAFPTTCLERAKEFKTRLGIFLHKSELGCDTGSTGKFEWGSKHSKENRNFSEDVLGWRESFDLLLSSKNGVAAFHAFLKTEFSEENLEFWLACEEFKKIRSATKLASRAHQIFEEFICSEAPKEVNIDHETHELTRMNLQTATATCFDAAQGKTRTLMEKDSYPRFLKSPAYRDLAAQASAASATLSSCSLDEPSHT
Target sequence (P09471 whole entry, looked up): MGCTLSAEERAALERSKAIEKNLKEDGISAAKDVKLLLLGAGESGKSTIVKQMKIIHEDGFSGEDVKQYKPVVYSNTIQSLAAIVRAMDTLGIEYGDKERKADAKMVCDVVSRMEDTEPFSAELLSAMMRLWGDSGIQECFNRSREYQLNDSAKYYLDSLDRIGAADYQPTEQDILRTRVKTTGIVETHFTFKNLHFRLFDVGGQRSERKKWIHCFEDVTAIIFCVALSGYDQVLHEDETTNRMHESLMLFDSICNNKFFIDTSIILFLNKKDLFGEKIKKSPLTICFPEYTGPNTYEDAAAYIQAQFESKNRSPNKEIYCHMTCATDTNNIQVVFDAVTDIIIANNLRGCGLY
RGS4-Gao reg: human RGS4-Galphao interaction regulation; P09471; Multiplexed bead flow cytometry, RGS4-Galphao binding; actives lie on both sides; binding response (% of control), % at 10 µM; hit rate 0.33% among 220,000; AID 1415; in the data active = binding response below about 49% or above about 150%; inactive = in between;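 also: fluorescent Galphao activated with aluminum fluoride binding bead-coupled RGS4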
RGS7-Gao: modulates binding of RGS7 to human Galphao; Multiplexed bead flow cytometry; actives lie on both sides; binding response (% of control), % at 10 µM; hit rate 0.35% among 220,000; in the data active = binding response below about 49% or above about 150%; inconclusive = no clear call, values can overlap the other calls; inactive = in between;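 also: fluorescent Galphao held in activated GDP-AlF4 state binding bead-coupled RGS7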
RGS-Gao: regulators of human RGS4-Galphao interaction. shares compounds with RGS16-Gao. multiplexed bead flow cytometry, RGS–Galpha-o binding. RGS4–Galpha-o binding response, % at 10 µM. hit rate 99% among 1,600;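 also: fluorescently labeled Galpha-o bound to GDP with aluminium fluoride binding biotinylated RGS beads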
Biotin-avidin: interferes with biotinylated probe binding to avidin beads. shares compounds with RGS16-Gao. streptavidin beads, fluorescein-biotin binding, flow cytometry. inhibition, % at 10 µM. 1,700 tested, under 10 active;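 active = inhibition above 50%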;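 also: median green fluorescence of gated singlet beads compared with DMSO control wells; 0% = DMSO wells and 100% = complete loss of bead fluorescence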
RGS8-Gao single: RGS8-Galphao interaction regulation, single point confirmation | shares compounds with RGS16-Gao | bead-based flow cytometry RGS8-Galphao binding, fluorescence; actives lie on both sides | binding response (% of control), % at 10 µM | hit rate 3% among 1,700 | AID 1836; in the data active = binding response below about 72% or above about 130%; inactive = in between;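 also: Galphao activated as GDP AlF4 complex before binding bead RGS8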
RGS7-Gao single: confirmation of regulators of human RGS7-Galphao interaction | shares compounds with RGS16-Gao | bead-based flow cytometry RGS7-Galphao binding; actives lie on both sides | response (percent of control binding), % at 10 µM | hit rate 7.8% among 1,700 | AID 1837; in the data active = response below about 75% or above about 130%; inactive = in between;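 also: fluorescent Galphao activated with GDP and aluminum fluoride binding bead-coupled RGS7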
RGS16-Gao conf: RGS16-Galphao interaction regulation, single point confirmation; hit rate 4% among 1,700; response (% of control binding), % at 10 µM; shares compounds with RGS16-Gao; bead-based flow cytometry, RGS16-Galphao binding; actives lie on both sides; AID 1838; in the data active = response below about 74% or above about 130%; inactive = in between;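 also: Galphao activated as the GDP aluminium fluoride complex binding bead-coupled RGS16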
RGS4-Gao confirm: RGS4-Galphao interaction regulation, single point confirmation | binding response (% of control), % at 10 µM | RGS4-Galphao binding, multiplexed bead flow cytometry; actives lie on both sides | shares compounds with RGS16-Gao | hit rate 4% among 1,700; in the data active = binding response below about 74% or above about 130%; inactive = in between
RGS19-Gao conf: confirmation of regulators of human RGS19-Galphao interaction; shares compounds with RGS16-Gao; bead-based flow cytometry RGS19-Galphao binding; actives lie on both sides; response (percent of control binding), % at 10 µM; hit rate 5% among 1,700; AID 1841; in the data active = response below about 50% or above about 160%; inactive = in between;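 also: 100% = no compound control and 0% = blank background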
* hit, by the source's call; ? = inconclusive; . = not tested or not shown; [ ] = another dose, or the depositor's remark. Sampled rows, rich in hits. Any-hit rate of the full collection: about 0.74%. Unless noted, no rule for the calls is given here.

SMILES	Biofilm kill mix	RGS8-Gao	RGS16-Gao	RGS4-Gao reg	RGS7-Gao	Biotin-avidin	RGS8-Gao single	RGS7-Gao single	RGS16-Gao conf	RGS4-Gao confirm	RGS19-Gao conf	others
O=C(CCC1CCCCC1)Nc1ccc(C(=O)c2ccncc2)cc1	14	101	97	99	103	.	.	.	.	.	.
Cc1cc2nc(CSc3ccccc3)cc(=O)n2[nH]1	9	107	111	113	?	.	.	.	.	.	.
CC(C)C(NS(=O)(=O)c1cccc2nsnc12)C(=O)Nc1nc2ccc(Cl)cc2s1 (stereo not drawn)	.	101	103	100	104	.	.	.	.	.	.
Fc1cccc(Cl)c1/C=N/n1c(-c2cccnc2)n[nH]c1=S	19	59*	1	88	88	-3	93	113	87	95	87	RGS-Gao=88*
COc1c(Br)cc(C(N)=O)cc1OCc1ccccc1	33	69	-1.3*	77	77	1	101	99	102	101	103	RGS-Gao=77*
O=C(OCc1cccc2ccccc12)c1ccc2c(=O)[nH]c(CN3CCOCC3)nc2c1	.	-2.4*	-114*	-138*	-54*	2	98	98	101	101	96
CC(C)c1nc2oc3c(NCCO)ncnc3c2c2c1COC(C)(C)C2	18	98	96	93	?	.	.	.	.	.	.
COCc1cc(/C=N\NC(=O)Cc2ccc(OC)cc2)ccc1OC	7	70	21*	92	98	-1	103	103	100	100	109	RGS-Gao=92*
Cc1ccc(C2C3=C(CC(C)(C)CC3=O)Nc3onc(C)c32)cc1 (stereo not drawn)	.	.	141	147	136	-1	102	104	100	103	100
CCCc1cc(N2CCCC(C(=O)NCc3ccc4c(c3)OCO4)C2)n2ncnc2n1 (stereo not drawn)	.	108	.	.	.	0	98	100	99	98	100
COc1cccc(NC(=O)Nc2nnc(-c3ccccc3SCc3ccccc3)s2)c1	.	105	106	105	101	.	.	.	.	.	.
Cn1c(=O)n(C)c2cc(S(=O)(=O)NCc3ccco3)ccc21	.	101	114	117	204*[activator]	2	104	102	103	102	110	RGS-Gao=117*
O=C(NN=C1CCCCCC1)c1ccc(Br)o1	10	141*[activator]	327*[activator]	115	120	-1	113	116	115	111	124	RGS-Gao=115*
Cc1nc(Cl)c(Cl)n1CCOc1ccccc1	13	6.8*	-7.5*	-14*	?	1	101	108	103	105	101
Cc1ncc(CO)c(/C=N/NC(=O)c2cc3c(s2)CCCC3)c1O	11	92	87	88	?	.	.	.	.	.	.
CCc1ccc(Cc2cnc(NC(=O)C3=NCCN3)s2)cc1	3	102	107	101	?	.	.	.	.	.	.
Fc1ccccc1N1CC(c2ccccc2)C(c2cccs2)=N1 (stereo not drawn)	.	9.2*	-9	21*	15*	0	98	96	93	96	70
